Consider 13 molecules from ChEMBL document CHEMBL4665803, “Discovery of Covalent Inhibitors Targeting the Transcriptional Enhanced Associate Domain Central Pocket” (J Med Chem, 2020).

A word on the inhibition: it is how much of the control response was suppressed. One may read the IC50 as the concentration at which inhibition is half-maximal. What is called Ki is a dissociation constant, usually derived from enzyme kinetics or from competition with a known ligand. The ΔTm is the change in melting temperature against a reference sample.

The target of assay [1] is T1, Transcriptional enhancer factor TEF-3 (Homo sapiens, UniProt Q15561). The assay is described as follows: Inhibition of CPM binding to N-terminal His6-tagged human TEAD4 (217 to 434 residues) expressed in Escherichia coli BL21-CodonPlus (DE3)-RIPL cells at 12.5 uM preincubated for 10 mins followed by CPM addition and measured after 1 hr by fluorescence assay relative to control. The conditions noted are these: time 70.0 min.
T1 sequence (Q15561 whole entry, the tested form may be a part): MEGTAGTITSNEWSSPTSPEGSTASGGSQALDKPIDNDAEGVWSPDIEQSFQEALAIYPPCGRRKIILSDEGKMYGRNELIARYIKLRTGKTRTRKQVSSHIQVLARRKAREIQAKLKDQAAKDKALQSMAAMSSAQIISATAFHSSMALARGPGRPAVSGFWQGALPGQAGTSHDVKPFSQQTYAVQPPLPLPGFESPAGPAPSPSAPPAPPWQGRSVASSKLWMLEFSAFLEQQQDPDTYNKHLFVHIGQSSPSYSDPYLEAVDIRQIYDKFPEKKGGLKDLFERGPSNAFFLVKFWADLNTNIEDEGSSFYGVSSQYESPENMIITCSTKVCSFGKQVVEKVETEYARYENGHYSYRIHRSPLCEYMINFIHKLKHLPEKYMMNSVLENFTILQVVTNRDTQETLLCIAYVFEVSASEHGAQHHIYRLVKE

Assay [2] is filed under the species Mus musculus. The assay is described as follows: Binding affinity to N-terminal His6-tagged mouse TEAD4 Cys360Ser mutant assessed as inhibition of protein-FAM-YAP (50 to 100 residues) interaction preincubated for 10 mins followed by FAM YAP addition and measured after 1 hr by fluorescence assay. The conditions noted are these: time 70.0 min. In outline:
(§1)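 FP competition in PBS pH 7.5 with mTEAD4 Cys360Ser or Cys360Ala mutant: serially diluted compound preincubated 10 min at room temperature with protein, then FAM-YAP50–100 added (final 10 nM FAM / 50 nM protein for each mutant); shaken 1 h at room temperature, FP read at Ex/Em 485/535 nm.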

Assay [3] concerns the target T1, Transcriptional enhancer factor TEF-3. The experiment in a line: Binding affinity to acylated N-terminal His6-tagged human TEAD4 (217 to 434 residues) expressed in Escherichia coli BL21-CodonPlus (DE3)-RIPL cells assessed as covalent adduct formation at 8 equiv after 1 hr by ESI-MS spectrophotometric analysis. Summed up: (§2)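 Whole-protein ESI–MS: 1 μM hTEAD4 incubated 1 h at room temperature with 8 equiv compound in 25 mM HEPES, 150 mM NaCl, pH 6.5; centrifuged, injected via online desalting column to UPLC-MS; masses deconvoluted to detect adducts.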

Assay [4] addresses Transcriptional enhancer factor TEF-1 (Homo sapiens, UniProt P28347). The experiment in a line: Inhibition of CPM binding to nonacylated N-terminal His6/GST-tagged human TEAD1 (209 to 426 residues) expressed in Escherichia coli BL21-CodonPlus (DE3)-RIPL cells preincubated for 10 mins followed by CPM addition and measured after 1 hr by fluorescence assay.
In assay [5] the target is T1, Transcriptional enhancer factor TEF-3. The experiment in a line: Reversible inhibition of CPM binding to nonacylated N-terminal His6-tagged human TEAD4 (217 to 434 residues) expressed in Escherichia coli BL21-CodonPlus (DE3)-RIPL cells measured after 1 to 24 hrs by fluorescence assay.
Assay [6] shares this target. The assay is described as follows: Binding affinity to nonacylated N-terminal His6-tagged human TEAD4 (217 to 434 residues) expressed in Escherichia coli BL21-CodonPlus (DE3)-RIPL cells at 8 equiv after 1 hr by ESI-MS spectrophotometric analysis. In outline:
as §2

Assay [7] has the same target. The experiment in a line: Inhibition of FITC-labeled palmitate tracer binding to N-terminal His6-tagged human TEAD4 (217 to 434 residues) expressed in Escherichia coli BL21-CodonPlus (DE3)-RIPL cells assessed as ratio of Kinact to Ki measured after 1 to 24 hrs by fluorescence assay. The conditions noted are these: time hrs 1-24.
Assay [8] shares this target. The assay is described as follows: Inhibition of TEAD4 in HEK293 cells assessed as reduction in ANKRD1 mRNA expression at 1 uM measured after 6 hrs by SYBR green dye based RT-PCR analysis relative to control. It counts as cell-based. In outline:
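HEK293 cells treated with DMSO or compound for 6 h; ANKRD1 mRNA measured by RT-qPCR relative to the DMSO control.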

Assay [9] shares this target. The assay is described as follows: Binding affinity to N-terminal His6-tagged human TEAD4 (217 to 434 residues) expressed in Escherichia coli BL21-CodonPlus (DE3)-RIPL cells assessed as inhibition of protein-FAM-YAP (50 to 100 residues) interaction preincubated for 10 mins followed by FAM YAP addition and measured after 1 hr by fluorescence assay. The conditions noted are these: time 70.0 min. Summed up:
(§3)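 FP competition in PBS pH 7.5: serially diluted compound preincubated 10 min at room temperature with TEAD4 protein, then FAM-YAP50–100 added; shaken 1 h at room temperature, FP read at Ex/Em 485/535 nm. Final FAM/protein: nonacylated hTEAD4 2 nM/5 nM; acylated hTEAD4 3 nM/15 nM. Compound stocks 10 mM in DMSO. IC50 from curve fitting.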

The species entered for assay [10] is Mus musculus. The assay is described as follows: Binding affinity to N-terminal His6/MBP-tagged mouse TEAD4 (209 to 427 residues) Cys360Ala mutant expressed in Escherichia coli BL21-CodonPlus (DE3)-RIPL cells assessed as inhibition of protein-FAM-YAP (50 to 100 residues) interaction preincubated for 10 mins followed by FAM YAP addition and measured after 1 hr by fluorescence assay. The note with it: time 70.0 min. Summed up: as §1

In assay [11] the target is T1, Transcriptional enhancer factor TEF-3. The assay is described as follows: Inhibition of CPM binding to N-terminal His6-tagged human TEAD4 (217 to 434 residues) expressed in Escherichia coli BL21-CodonPlus (DE3)-RIPL cells preincubated for 10 mins followed by CPM addition and measured after 1 hr by fluorescence assay. The note with it: read-out: IC50(app).
Assay [12] addresses Transcriptional enhancer factor TEF-3 (Mus musculus) (UniProt Q62296). The experiment in a line: Binding affinity to nonacylated mouse TEAD4 assessed as line broadening at Phe408 residue at 0.5 mM by 1H-15N HSQC spectra analysis. Summed up: (§4)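 1H–15N HSQC of 13C/15N-labeled mTEAD4, deacylated with hydroxylamine; spectra with DMSO or compound (0.5 mM) recorded at 37 °C on a 600 MHz cryoprobe instrument in 20 mM HEPES pH 7.3, 150 mM NaCl, 1 mM DTT; spectra overlaid.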

Assay [13] deals with T1, Transcriptional enhancer factor TEF-3. The assay is described as follows: Inhibition of FITC-labeled palmitate tracer binding to N-terminal His6-tagged human TEAD4 (217 to 434 residues) expressed in Escherichia coli BL21-CodonPlus (DE3)-RIPL cells preincubated for 10 mins followed by FITC-labeled palmitate tracer addition and measured after 1 hr by fluorescence assay. In outline:
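FP competition in 25 mM HEPES, 150 mM NaCl, pH 6.5: serially diluted compound preincubated 10 min at room temperature with nonacylated hTEAD4, then FITC-palmitate tracer added (final 50 nM protein, 10 nM tracer); shaken 1 h at room temperature, FP at Ex/Em 485/535 nm. Tracer Kd from saturation binding.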

Assay [14] deals with Transcriptional enhancer factor TEF-3 (Mus musculus) (UniProt Q62296). The assay is described as follows: Binding affinity to nonacylated mouse TEAD4 assessed as line broadening at Phe386 residue at 0.5 mM by 1H-15N HSQC spectra analysis. Summed up:
as §4

For assay [15], the target named is T1, Transcriptional enhancer factor TEF-3. The assay is described as follows: Binding affinity to nonacylated N-terminal His6-tagged human TEAD4 (217 to 434 residues) expressed in Escherichia coli BL21-CodonPlus (DE3)-RIPL cells assessed as melting temperature at 80 uM after 10 mins by SYPRO orange dye-based differential scanning fluorimetry method (reference value: 41 degreeC). For orientation: DSF heats the sample and reads unfolding from a dye or from intrinsic fluorescence.

The target is the same in assay [16]. The assay is described as follows: Inhibition of CPM binding to nonacylated N-terminal His6-tagged human TEAD4 (217 to 434 residues) expressed in Escherichia coli BL21-CodonPlus (DE3)-RIPL cells assessed as ratio of Kinact to Ki measured after 1 to 24 hrs by fluorescence assay. The conditions noted are these: time hrs 1-24.
Assay [17] has the same target. The experiment in a line: Binding affinity to TEAD4 in human HCT-116 cells assessed as change in melting temperature at 50 uM after 10 mins by […]. It counts as cell-based. Summed up: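 CETSA in HCT116 lysates (PBS, 0.04% NP-40, freeze–thaw lysis, 100,000g clearing; 1 mg/mL protein): compound at 50 μM or DMSO for 10 min at room temperature, aliquots heated across a temperature range, recentrifuged 100,000g at 4 °C for 25 min. Soluble TEAD4 detected by immunoblot with anti-TEAD4 antibody; melting temperature from turning point of fitted curves.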

For assay [18] the target is unchanged. The assay is described as follows: Binding affinity to nonacylated N-terminal His6-tagged human TEAD4 (217 to 434 residues) expressed in Escherichia coli BL21-CodonPlus (DE3)-RIPL cells assessed as inhibition of protein-FAM-YAP (50 to 100 residues) interaction preincubated for 10 mins followed by FAM YAP addition and measured after 1 hr by fluorescence assay. Summed up:
as §3

The target is the same in assay [19]. The assay is described as follows: Selectivity ratio of apparent IC50 for inhibition of CPM binding to N-terminal His6-tagged human TEAD4 (217 to 434 residues) expressed in Escherichia coli BL21-CodonPlus (DE3)-RIPL cells to IC50 for inhibition of FITC-labeled palmitate tracer binding to N-terminal His6-tagged human TEAD4 (217 to 434 residues) expressed in Escherichia coli BL21-CodonPlus (DE3)-RIPL cells.

Assay [20] addresses Transcriptional enhancer factor TEF-3 (Mus musculus) (UniProt Q62296). The experiment in a line: Binding affinity to nonacylated mouse TEAD4 at 0.5 mM by 1H-15N HSQC spectra analysis. Summed up: as §4

SMILES strings stand for the structures. Calls of active or inactive are those of the source. The rule behind the calls is not given here. Some results are limits rather than exact numbers.

Transcriptional enhancer factor TEF-3 (Mus musculus), sequence (Q62296 whole entry): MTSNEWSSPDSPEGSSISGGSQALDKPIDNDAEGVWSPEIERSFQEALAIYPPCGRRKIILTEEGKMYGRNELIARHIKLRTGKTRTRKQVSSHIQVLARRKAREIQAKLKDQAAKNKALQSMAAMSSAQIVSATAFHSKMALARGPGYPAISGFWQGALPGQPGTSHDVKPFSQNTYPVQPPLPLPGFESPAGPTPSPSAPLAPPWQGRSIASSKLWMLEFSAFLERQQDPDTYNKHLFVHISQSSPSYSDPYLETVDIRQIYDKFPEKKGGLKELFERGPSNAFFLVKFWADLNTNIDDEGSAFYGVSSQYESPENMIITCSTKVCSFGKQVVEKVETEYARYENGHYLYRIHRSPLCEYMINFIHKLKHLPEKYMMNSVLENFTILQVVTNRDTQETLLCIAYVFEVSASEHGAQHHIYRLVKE
Transcriptional enhancer factor TEF-1, sequence (P28347 whole entry, the tested form may be a part): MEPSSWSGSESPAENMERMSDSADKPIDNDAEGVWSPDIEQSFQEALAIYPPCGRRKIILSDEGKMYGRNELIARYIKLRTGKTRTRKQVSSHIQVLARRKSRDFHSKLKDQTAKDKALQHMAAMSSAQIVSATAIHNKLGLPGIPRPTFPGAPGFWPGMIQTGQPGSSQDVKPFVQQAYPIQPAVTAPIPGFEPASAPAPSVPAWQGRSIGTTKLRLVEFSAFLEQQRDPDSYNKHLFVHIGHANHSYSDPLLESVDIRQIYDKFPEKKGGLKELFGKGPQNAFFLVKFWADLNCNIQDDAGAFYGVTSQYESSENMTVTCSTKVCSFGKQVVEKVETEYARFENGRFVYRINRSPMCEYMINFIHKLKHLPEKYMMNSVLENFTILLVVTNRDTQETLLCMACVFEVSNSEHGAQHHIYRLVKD

On to `O=c1cc(CO)oc(C(Nc2ccccc2)c2ccccc2)c1O` (stereo not drawn), for which the inhibition was more than 50% in assay [1] and 90% in [8]. Further, the inhibition entry (in the assay filed under Mus musculus [2]; in assay [9]; in the assay filed under Mus musculus [10]) was “inactive” throughout. Further, the result in assay [3] was inactive. In addition, the IC50 in assay [4] is 2600 nM; in assay [11] it was 2300 nM; in assay [13] it was 200 nM; in assay [18], 70 nM. Moreover, the inhibition constant (Ki) in assay [5] is 2600 nM. For the same molecule, the result in assay [6], in assay [12] and in assay [14] was Active. For the same molecule, the Ratio was 4 in [7] and 8.3 in assay [16]. Besides, the Tm in [15] is 36 °C. Also, the ΔTm in [17] was 3.3 °C.

Turning to `COc1c(C(Nc2ccccn2)c2ccccc2F)oc(CO)cc1=O` (stereo not drawn), in assay [1], the inhibition was less than 50%. In addition, in assay [19], the Ratio IC50 was more than 200. Moreover, the results for the IC50 in assay [11] and in assay [13] were more than 100000 nM and 49900 nM, respectively.

`O=c1cc(CO)oc(C(Nc2ccccn2)c2ccccn2)c1O` (stereo not drawn): the inhibition in assay [1] is more than 50%. In addition, the values for the IC50 in assay [11] and in assay [13] were more than 100000 nM and 16000 nM, respectively.

In the case of `O=c1cc(CO)oc(C(c2ccccc2)N2Cc3ccccc3C2)c1O` (stereo not drawn), the inhibition in assay [1] is more than 50%. The IC50 is 13200 nM in assay [11] and 900 nM in assay [13].

For `O=c1cc(CO)oc(C(Nc2ccccn2)c2ccc(Br)cc2)c1O` (stereo not drawn), in assay [1], the inhibition was more than 50%. The figures for the IC50 in assay [11] and in assay [13] were 3700 nM and 400 nM, respectively. Besides, the Tm in assay [15] is 39 °C.

In the case of `O=c1cc(CO)oc(C(Nc2ccccc2)c2ccc(Br)cc2)c1O` (stereo not drawn), the inhibition in assay [1] is more than 50%. In addition, the IC50 in assay [11] worked out at 1200 nM; in [13], 200 nM.

For the molecule `CC(C)C(Nc1ccccc1)c1oc(CO)cc(=O)c1O` (stereo not drawn), the inhibition in assay [1] is more than 50%. Further, the results for the IC50 in [11] and in assay [13] were more than 100000 nM and 38100 nM, respectively.

With `O=c1cc(CO)oc(C(Nc2ccccn2)c2ccccc2)c1O` (stereo not drawn), the inhibition in assay [1] is more than 50%. Besides, the IC50 in assay [11] was 3100 nM; in [13], 300 nM.

Consider `O=c1cc(CO)oc(C(Nc2nccs2)c2ccccc2)c1O` (stereo not drawn), for which, in [1], the inhibition is more than 50%. Further, the IC50 is 53400 nM in assay [11] and 5600 nM in assay [13]. Further, the Tm in assay [15] turned out to be 41 °C.

As to `NC(=O)c1ccc(NC(c2ccccn2)c2oc(CO)cc(=O)c2O)cc1` (stereo not drawn), in assay [1], the inhibition was more than 50%. The IC50 turned out to be 9200 nM in assay [11] and 1100 nM in assay [13].

With `COc1c(C(Nc2ccccc2)c2ccccc2)oc(CO)cc1=O` (stereo not drawn), the inhibition in assay [1] is less than 50%. Further, the result in assay [6] and in assay [20] was inactive. Also, the inhibition result in [8] was “inactive”. Besides, the Ratio IC50 in [19] was more than 200. The IC50 in assay [11] was more than 100000 nM; in assay [13], 41600 nM; in assay [18] it was 9500 nM. Also, the Tm in assay [15] is 41 °C.

As to `O=c1cc(CO)oc(C(Nc2ccccc2)c2ccccn2)c1O` (stereo not drawn), the inhibition in [1] was more than 50%. Moreover, the values for the IC50 in assay [11] and in assay [13] were 18900 nM and 500 nM, respectively.

For the molecule `CC(C)c1ccc(C(Nc2ccccc2)c2oc(CO)cc(=O)c2O)cc1` (stereo not drawn), in [1], the inhibition was more than 50%. For the same molecule, the values for the IC50 in assay [11] and in [13] were 1000 nM and 200 nM, respectively.
